Measured values from publication PMC5879491 (Journal of the American Chemical Society, 2018).

How the values were obtained:
[1] = biological target: T1, H3R (Homo sapiens, UniProt Q9Y5N1); assay: Two-electrode voltage clamp; type: cell-based
[2] = biological target: T1, H3R; type: binding; details: for effect of illumination of compound solution at 360 ± 20 nm on affinity: data not shown
Method in brief: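 A 1 mM stock of test compound was either illuminated at 360 ± 20 nm to PSS (checked by LC–MS) or kept dark; all later handling was in darkness. Competition ran at 10^-5 to 10^-12 M against 1.6 nM [3H]-Nα-methylhistamine. Membranes were homogenates of HEK293T cells PEI-transfected 48 h with human H3R (445 isoform). Incubation was 2 h at 25 °C in 50 mM Tris–HCl pH 7.4, followed by GF/C filtration and scintillation counting. Ki was obtained by Cheng–Prusoff; the shift was pKi cis minus pKi trans.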

[3] = Photostability and fatigue resistance under prolonged or repeated illumination; type: physicochemical
[4] = biological target: hH4R (Homo sapiens, UniProt Q9H3N8); assay: H4R radioligand binding
Sequence of hH4R (Q9H3N8 whole entry): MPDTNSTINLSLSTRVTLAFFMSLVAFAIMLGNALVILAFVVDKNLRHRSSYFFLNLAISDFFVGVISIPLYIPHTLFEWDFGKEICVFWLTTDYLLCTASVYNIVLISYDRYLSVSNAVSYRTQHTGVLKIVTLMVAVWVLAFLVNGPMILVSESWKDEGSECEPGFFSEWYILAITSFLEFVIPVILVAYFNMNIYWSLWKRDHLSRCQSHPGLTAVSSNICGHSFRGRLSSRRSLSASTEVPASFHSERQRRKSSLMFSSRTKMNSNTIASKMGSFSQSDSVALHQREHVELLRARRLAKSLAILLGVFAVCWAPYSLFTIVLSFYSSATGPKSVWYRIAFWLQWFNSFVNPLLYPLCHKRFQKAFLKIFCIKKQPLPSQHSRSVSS

[5] = biological target: hH2R (Homo sapiens, UniProt P25021); assay: H2R radioligand binding
Sequence of hH2R (P25021 whole entry): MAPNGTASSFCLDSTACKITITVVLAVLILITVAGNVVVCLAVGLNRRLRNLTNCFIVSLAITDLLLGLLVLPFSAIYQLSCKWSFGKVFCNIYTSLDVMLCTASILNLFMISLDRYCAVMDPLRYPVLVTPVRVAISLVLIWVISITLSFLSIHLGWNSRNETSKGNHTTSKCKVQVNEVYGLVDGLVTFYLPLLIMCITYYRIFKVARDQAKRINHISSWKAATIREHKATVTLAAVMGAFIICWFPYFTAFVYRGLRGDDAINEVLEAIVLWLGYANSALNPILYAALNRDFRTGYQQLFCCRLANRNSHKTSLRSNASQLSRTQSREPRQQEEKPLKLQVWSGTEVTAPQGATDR

[6] = Real-time photoisomerization rate by UV-vis under perpendicular illumination; type: physicochemical; details: 25 μM in 50 mM Tris-HCl pH 7.4 + 1% DMSO-d6
Method in brief: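 Real-time kinetics: test compound at 25 μM in 50 mM Tris–HCl pH 7.4 with 1% DMSO-d6. Illumination alternated between 360 ± 20 nm and 434 ± 9 nm, delivered perpendicular to the spectrometer beam. Spectra were taken at 1 s intervals, with absorbance followed at 344 or 319 nm depending on compound. Photoisomerization half-lives came from fits to the absorbance data.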

T1 sequence (Q9Y5N1 whole entry): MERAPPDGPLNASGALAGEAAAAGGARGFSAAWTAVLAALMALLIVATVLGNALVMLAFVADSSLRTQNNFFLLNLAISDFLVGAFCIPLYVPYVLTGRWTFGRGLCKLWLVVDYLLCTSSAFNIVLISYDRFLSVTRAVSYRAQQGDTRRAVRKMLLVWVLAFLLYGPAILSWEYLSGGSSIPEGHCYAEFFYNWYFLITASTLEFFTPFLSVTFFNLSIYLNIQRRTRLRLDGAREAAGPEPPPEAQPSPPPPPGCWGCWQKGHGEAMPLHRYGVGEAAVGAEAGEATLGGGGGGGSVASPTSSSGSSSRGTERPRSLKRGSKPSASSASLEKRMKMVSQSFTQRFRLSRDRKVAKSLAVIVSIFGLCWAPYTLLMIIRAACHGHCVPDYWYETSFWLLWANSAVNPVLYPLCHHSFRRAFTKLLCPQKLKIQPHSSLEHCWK

NC(=NCc1ccc(Cl)cc1)SCCCc1cnc[nH]1 [clobenpropit]
inhibition of GIRK channel activation by histamine (1 μM) ([1]; simultaneous superfusion, 1 μM): fully inhibited

NCCc1c[nH]cn1 [Histamine]
effect of illumination of compound solution at 360 ± 20 nm on affinity [2]: not affected

O=C(c1cccc(/N=N/c2cccc(OCCCN3CCCCC3)c2)c1)N1CCCC1 [Compound 28]
increase in H3R binding affinity upon photoisomerization ([2]; illumination at 360 nm, PSS cis vs trans, listed as VUF14738): over 10 fold
change in current upon superfusion of compound only ([1]; noninjected and H3R-GIRK expressing oocytes): did not result in changes in current
photodegradation (1H NMR and LC-MS) ([3]; 48 h illumination at 360 ± 20 nm, 0.77 mW/mm^2): no apparent photodegradation
resistance to fatigue / photobleaching ([3]; over 1000 isomerization cycles, 360 ± 20 and 434 ± 9 nm, 20 s intervals): highly resistant to photobleaching
affinity for H4R [4]: no measurable affinity
affinity for H2R [5]: no measurable affinity
photoisomerization half-life ([6]; illumination 360 ± 20 nm): 16 ± 0.9 s
photoisomerization half-life ([6]; illumination 434 ± 9 nm): 11 ± 0.3 s

O=C(c1ccc2cc(OCCCN3CCCCC3)ccc2c1)N1CCCC1 [Compound 1]
effect of illumination of compound solution at 360 ± 20 nm on affinity [2]: not affected

pertussis toxin
inhibition of GIRK channel activation by histamine (1 μM) ([1]; pretreating the oocytes, 1.37 ng/oocyte): fully inhibited
